Source: ChEMBL document CHEMBL1121887, “A new nontricyclic antidepressant agent. Synthesis and activity of N-[trans-2-(dimethylamino)cyclopentyl]-N-(3,4-dichlorophenyl)propanamide and related compounds” (1981)

Columns and labels:
Assay type in all cases: functional
Mus musculus [1] = organism: Mus musculus; experiment: Antidepressant activity using yohimbine potentiation test in mice
Mus musculus [2] = organism: Mus musculus; experiment: Antidepressant activity using oxotremorine antagonism test in mice
Mus musculus [3] = organism: Mus musculus; experiment: Antidepressant activity using apomorphine potentiation test in mice
In short: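 Male CF-1 mice in groups of four got test compound i.p. (50 and 25 mg/kg) in 0.25% aqueous methylcellulose. 1 h later they got apomorphine 10 mg/kg s.c. and were watched 30 min for stereotyped gnawing and licking, each positive. If ≥3 were positive, the test was repeated at 0.3 log lower doses until ≤1 responded. ED50 and 95% CI by Spearman–Karber.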

Row | SMILES | ED50 (Mus musculus [1]; Mus musculus, read-out: ED50) | ED50 (Mus musculus [2]; Mus musculus, read-out: ED50) | ED50 (Mus musculus [3]; Mus musculus, read-out: ED50) | ED50 (Mus musculus [1]) | ED50 (Mus musculus [2]) | ED50 (Mus musculus [3])
1 | CCC(=O)N(c1ccc(C)c(Cl)c1)C1CCCC1N(C)C (stereo not drawn) | 1 mg/kg | 0.6 mg/kg | 2 mg/kg |  |  | 
2 | CCC(=O)N(c1ccc(OC)cc1)C1CCCCC1N(C)C (stereo not drawn) | > 50 mg/kg | > 50 mg/kg | > 50 mg/kg |  |  | 
3 | CN(C)C1CCCC1N(C=O)c1ccccc1 (stereo not drawn) | 40 mg/kg | > 50 mg/kg |  |  |  | 
4 | CCC(=O)N(c1cccc(Br)c1)C1CCCC1N(C)C (stereo not drawn) | 0.1 mg/kg | 0.1 mg/kg | 2 mg/kg |  |  | 
5 | CCC(=O)N(c1ccc(Cl)c(C)c1)C1CCCC1N(C)C (stereo not drawn) | 2 mg/kg | 2 mg/kg | 10 mg/kg |  |  | 
6 | CCC(=O)N(c1ccc(Cl)cc1)C1CCCCC1N(C)C (stereo not drawn) | 35 mg/kg | 17 mg/kg | 14 mg/kg |  |  | 
7 | CCC(=O)N(c1ccc(Br)cc1)C1CCCC1N(C)C (stereo not drawn) | 2 mg/kg | 3 mg/kg | > 50 mg/kg |  |  | 
8 | CN(C)C1CCCC1N(C=O)c1ccc(Cl)c(Cl)c1 (stereo not drawn) | 9 mg/kg | 40 mg/kg | > 50 mg/kg |  |  | 
9 | CCC(=O)N(c1ccc(OC)c(OC)c1)C1CCCC1N(C)C (stereo not drawn) | 9 mg/kg | 10 mg/kg | 10 mg/kg |  |  | 
10 | CCC(=O)N(c1ccccc1)C1CCCCC1N(C)C (stereo not drawn) | > 50 mg/kg | > 50 mg/kg | > 50 mg/kg |  |  | 
11 | CCC(=O)N(c1ccc(Cl)c(Cl)c1)C1CCCC1N(CC)CC (stereo not drawn) | 0.1 mg/kg | 0.03 mg/kg | 0.3 mg/kg |  |  | 
12 | CCC(=O)N(c1ccc(Cl)c(Cl)c1)C1CCCC1O (stereo not drawn) | 0.4 mg/kg | 9 mg/kg | 20 mg/kg |  |  | 
13 | CCC(=O)N(c1ccc(C)cc1)C1CCCCC1N(C)C (stereo not drawn) | > 50 mg/kg | > 50 mg/kg | > 50 mg/kg |  |  | 
14 | CN(C)C1CCCC1N(C(=O)c1cccs1)c1ccc(Cl)c(Cl)c1 (stereo not drawn) | 20 mg/kg | 10 mg/kg | > 50 mg/kg |  |  | 
15 | CCC(=O)N(c1ccc(Cl)c(Cl)c1)C1CCCC1N (stereo not drawn) | 0.02 mg/kg | 0.8 mg/kg |  |  |  | 
16 | CCC(=O)N(c1cccc(F)c1)C1CCCC1N(C)C (stereo not drawn) | 0.4 mg/kg | 0.6 mg/kg | 5 mg/kg |  |  | 
17 | CCC(=O)N(c1ccc(Cl)c(Cl)c1)C1CCCC1N(C)Cc1ccccc1 (stereo not drawn) | 0.2 mg/kg | 40 mg/kg | > 50 mg/kg |  |  | 

Row | SMILES | ED50 (Mus musculus [1]; Mus musculus, read-out: ED50) | ED50 (Mus musculus [2]; Mus musculus, read-out: ED50) | ED50 (Mus musculus [3]; Mus musculus, read-out: ED50) | ED50 (Mus musculus [1]) | ED50 (Mus musculus [2]) | ED50 (Mus musculus [3])
18 | CCC(=O)N(c1ccc(Cl)c(Cl)c1)C1CCCC1NC (stereo not drawn) | 0.4 mg/kg | 0.3 mg/kg |  |  |  | 
19 | CCC(=O)N(c1ccc(F)c(Cl)c1)C1CCCC1N(C)C (stereo not drawn) | 0.2 mg/kg | 2 mg/kg | 0.7 mg/kg |  |  | 
20 | CCC(=O)N(c1ccc(Cl)c(Cl)c1)C1CCCC1N1CCCC1 (stereo not drawn) | 0.6 mg/kg | 2 mg/kg | 3 mg/kg |  |  | 
21 | C=CCN(C)C1CCCC1N(C(=O)CC)c1ccc(Cl)c(Cl)c1 (stereo not drawn) | 0.2 mg/kg | 0.2 mg/kg | 6 mg/kg |  |  | 
22 | CCCC(=O)N(c1ccc(Cl)c(Cl)c1)C1CCCC1N(C)C (stereo not drawn) | 2 mg/kg | 7 mg/kg | 0.9 mg/kg |  |  | 
23 | CCC(=O)N(c1cccc(C)c1)C1CCCCC1N(C)C (stereo not drawn) | > 50 mg/kg | 15 mg/kg | > 50 mg/kg |  |  | 
24 | CCC(=O)N(c1ccccc1)C1CCCC1N(C)C (cis isomer) |  |  |  | 10 mg/kg | >50 mg/kg | >50 mg/kg
25 | CCC(=O)N(c1ccc(Cl)c(Cl)c1)C1CCCC1N(C)C (cis isomer) [ECLANAMINE] |  |  |  | 0.9 mg/kg | 2 mg/kg | >50 mg/kg
26 | CCC(=O)N(c1ccc(Cl)c(Cl)c1)C1CCCC1N(C)C (stereo in doubt; 6) [ECLANAMINE] |  |  |  | 0.4 mg/kg | 0.2 mg/kg | 10 mg/kg
27 | CCC(=O)N(c1ccccc1)C1CCCC1N(C)C (stereo in doubt; 16) |  |  |  | 3 mg/kg | 2 mg/kg | 0.8 mg/kg
28 | CCC(=O)N(c1ccc(OC)cc1)C1CCCC1N(C)C (stereo in doubt; 20) |  |  |  | 30 mg/kg | 20 mg/kg | 
29 | CCC(=O)N(c1cccc(C)c1)C1CCCC1N(C)C (stereo in doubt; 22) | 3 mg/kg | 1 mg/kg | 25 mg/kg |  |  | 
30 | CCC(=O)N(c1ccc(C)cc1)C1CCCC1N(C)C (stereo in doubt; 24) |  |  |  | 30 mg/kg | 10 mg/kg | 10 mg/kg
31 | CCC(=O)N(c1cccc(C)c1)C1CCCC1N(C)C (stereo in doubt; 44) |  |  |  | 3 mg/kg | 1 mg/kg | 25 mg/kg
32 | CCC(=O)N(c1ccc(C)cc1)C1CCCC1N(C)C (stereo in doubt; 45) | 30 mg/kg | 10 mg/kg | 10 mg/kg |  |  | 
33 | CCC(=O)N(c1ccc(OC)cc1)C1CCCC1N(C)C (stereo in doubt; 47) | 30 mg/kg | 20 mg/kg | > 50 mg/kg |  |  | 
34 | CN(C)CCCN1c2ccccc2CCc2ccccc21.Cl [IMIPRAMINE HYDROCHLORIDE] | 4 mg/kg | 1 mg/kg | 1 mg/kg |  |  | 
